Measurements taken from paper PMC3831274 (Bioorganic & medicinal chemistry, 2013).
pEC50, pIC50: −log10 of the molar value.

What was measured:
[1] = system: several cell lines derived from various human malignancies; assay: antiproliferative activity across several cell lines; assay type: cell-based
Outline: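 Cells at 2.5 × 10⁵ cells/mL in 384-well plates; suspension lines in RPMI-1640/10% FBS (mouse lines plus β-mercaptoethanol), adherent lines in DMEM/10% FBS. Seven 2-fold dilutions from 5 µM or 20 µM top; DMSO top 0.2%. 37°C, 48 h; PrestoBlue read-out. Media background subtracted; viability normalized to cells-only wells (100%). Two independent triplicate runs (n=6) or three replicate experiments, by cell set.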

Bcl-xL = Bcl-xL (Homo sapiens, UniProt Q07817); assay: fluorescence polarization; assay type: binding
Human Mcl-1 = Human Mcl-1 (Homo sapiens, UniProt Q07820); assay: fluorescence polarization; assay type: binding; conditions: for Mcl-1 potency relative to initial hit 1 (in words): SAR of phenyl region
Mcl1-1780 [2] = assay: nuclear apoptosis determination; assay type: cell-based, mouse; conditions: Mcl1-1780, 24 hours
Bcl2-1863 [3] = assay: nuclear apoptosis determination; assay type: cell-based, mouse; conditions: Bcl2-1863, 24 hours
Mcl1-1780 [4] = assay: cytochrome c release determination; assay type: cell-based, mouse; conditions: Mcl1-1780 compared with Bcl2-1863, 2 hours
CYP450 2D6 = CYP450 2D6 (Homo sapiens, UniProt P10635); assay: CYP450 inhibition 2D6; assay type: in vitro ADME
SUDHL-8 = assay: cytochrome c release determination; assay type: cell-based, human; conditions: SUDHL-8, 2 hours, 20µM EU-5346 or 100µM Puma
CYP450 1A2 = biological target: T1, CYP450 1A2 (Homo sapiens, UniProt P05177); assay: CYP450 inhibition 1A2
T1 sequence (P05177 1-516): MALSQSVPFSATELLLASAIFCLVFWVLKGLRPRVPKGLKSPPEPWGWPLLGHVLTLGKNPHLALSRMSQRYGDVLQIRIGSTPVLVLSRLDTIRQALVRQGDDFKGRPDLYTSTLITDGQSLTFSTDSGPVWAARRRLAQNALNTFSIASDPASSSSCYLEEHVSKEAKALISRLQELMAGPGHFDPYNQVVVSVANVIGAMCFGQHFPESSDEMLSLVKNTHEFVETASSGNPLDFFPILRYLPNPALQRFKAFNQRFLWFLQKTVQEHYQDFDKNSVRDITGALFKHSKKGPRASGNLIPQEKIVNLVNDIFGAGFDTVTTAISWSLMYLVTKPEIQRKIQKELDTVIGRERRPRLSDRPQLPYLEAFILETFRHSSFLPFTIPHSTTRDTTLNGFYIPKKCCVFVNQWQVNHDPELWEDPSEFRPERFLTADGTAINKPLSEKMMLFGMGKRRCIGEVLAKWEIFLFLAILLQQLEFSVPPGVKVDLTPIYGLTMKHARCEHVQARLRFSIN

Mcl1-1780 [5] = assay: Annexin V apoptosis assay; assay type: cell-based, mouse; conditions: Mcl1-1780, 16 hours, 0.15 µM-40 µM
SUDHL-10 = assay: cytochrome c release determination; assay type: cell-based, human; conditions: SUDHL-10, 2 hours, 20µM EU-5346 or 100µM Puma
CYP450 3A4 = CYP450 3A4 (Homo sapiens, UniProt P08684); assay: CYP450 inhibition 3A4; assay type: in vitro ADME
SUDHL-6 = assay: cytochrome c release determination; assay type: cell-based, human; conditions: SUDHL-6, 2 hours, 20µM EU-5346 or 100µM Puma
Bcl2-1863 [6] = assay: Annexin V apoptosis assay; assay type: cell-based, mouse; conditions: Bcl2-1863, 16 hours, 0.15 µM-40 µM
CYP450 2C9 = CYP450 2C9 (Homo sapiens, UniProt P11712); assay: CYP450 inhibition 2C9; assay type: in vitro ADME
CYP450 2C9, sequence (P11712 whole entry): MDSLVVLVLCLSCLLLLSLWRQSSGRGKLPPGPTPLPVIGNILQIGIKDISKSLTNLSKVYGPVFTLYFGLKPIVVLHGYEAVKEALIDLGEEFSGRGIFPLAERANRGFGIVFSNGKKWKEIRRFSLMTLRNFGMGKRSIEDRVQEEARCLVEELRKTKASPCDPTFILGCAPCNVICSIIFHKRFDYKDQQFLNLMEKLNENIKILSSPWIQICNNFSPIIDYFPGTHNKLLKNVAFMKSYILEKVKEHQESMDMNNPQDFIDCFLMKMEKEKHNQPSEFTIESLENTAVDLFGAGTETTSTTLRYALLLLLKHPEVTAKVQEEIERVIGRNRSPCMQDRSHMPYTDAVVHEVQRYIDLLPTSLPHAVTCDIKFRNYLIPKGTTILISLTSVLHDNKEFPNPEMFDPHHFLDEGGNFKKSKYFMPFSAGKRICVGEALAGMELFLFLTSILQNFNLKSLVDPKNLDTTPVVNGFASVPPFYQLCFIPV

Human Mcl-1, sequence (Q07820 1-327 limits assumed): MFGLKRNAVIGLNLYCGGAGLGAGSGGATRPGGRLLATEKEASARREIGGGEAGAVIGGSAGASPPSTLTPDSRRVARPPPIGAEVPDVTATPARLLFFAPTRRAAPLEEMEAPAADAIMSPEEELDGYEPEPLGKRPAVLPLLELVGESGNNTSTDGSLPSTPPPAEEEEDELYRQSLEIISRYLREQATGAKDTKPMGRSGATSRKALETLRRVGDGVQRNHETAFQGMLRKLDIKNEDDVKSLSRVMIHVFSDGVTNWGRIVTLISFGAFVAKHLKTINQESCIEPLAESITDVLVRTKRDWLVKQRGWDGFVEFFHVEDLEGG
Bcl-xL, sequence (Q07817 1-209 limits assumed): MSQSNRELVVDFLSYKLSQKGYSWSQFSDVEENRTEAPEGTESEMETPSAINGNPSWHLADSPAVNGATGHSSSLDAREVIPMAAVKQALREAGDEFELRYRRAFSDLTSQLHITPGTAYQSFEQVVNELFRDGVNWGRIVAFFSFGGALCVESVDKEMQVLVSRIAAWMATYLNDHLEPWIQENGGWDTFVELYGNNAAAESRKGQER
CYP450 3A4, sequence (P08684 whole entry): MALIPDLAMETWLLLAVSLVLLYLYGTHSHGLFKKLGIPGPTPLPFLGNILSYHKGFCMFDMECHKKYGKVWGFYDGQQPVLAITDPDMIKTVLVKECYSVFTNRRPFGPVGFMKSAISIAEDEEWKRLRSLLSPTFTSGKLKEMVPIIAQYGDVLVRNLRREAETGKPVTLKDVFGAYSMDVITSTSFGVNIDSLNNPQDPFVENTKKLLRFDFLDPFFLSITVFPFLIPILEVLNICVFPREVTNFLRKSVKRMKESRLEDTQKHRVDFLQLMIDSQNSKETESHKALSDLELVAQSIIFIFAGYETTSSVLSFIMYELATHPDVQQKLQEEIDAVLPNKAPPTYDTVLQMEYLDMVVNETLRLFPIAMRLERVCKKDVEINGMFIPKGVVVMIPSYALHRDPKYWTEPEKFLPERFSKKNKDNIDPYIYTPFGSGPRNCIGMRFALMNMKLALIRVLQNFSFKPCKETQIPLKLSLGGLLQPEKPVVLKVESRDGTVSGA
CYP450 2D6, sequence (P10635 whole entry): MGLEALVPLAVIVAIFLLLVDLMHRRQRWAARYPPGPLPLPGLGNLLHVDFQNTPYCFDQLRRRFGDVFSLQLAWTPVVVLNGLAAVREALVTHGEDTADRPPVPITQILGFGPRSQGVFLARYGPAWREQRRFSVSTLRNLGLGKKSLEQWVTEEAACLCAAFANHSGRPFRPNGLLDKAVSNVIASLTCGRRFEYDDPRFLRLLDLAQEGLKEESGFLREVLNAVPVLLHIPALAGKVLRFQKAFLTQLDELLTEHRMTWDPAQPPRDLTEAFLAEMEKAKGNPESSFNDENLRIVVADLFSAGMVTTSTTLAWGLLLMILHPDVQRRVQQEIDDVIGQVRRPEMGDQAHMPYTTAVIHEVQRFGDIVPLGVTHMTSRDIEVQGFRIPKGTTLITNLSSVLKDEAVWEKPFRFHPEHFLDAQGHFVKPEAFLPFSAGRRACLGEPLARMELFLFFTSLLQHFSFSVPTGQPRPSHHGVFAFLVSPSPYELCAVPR

## O=C(O)COc1ccccc1C(Nc1ccccn1)c1cc(Cl)c2cccnc2c1O (stereo not shown) [Compound 1]
[1]; cell lines not specified
  antiproliferative activity (in words): only modest antiproliferative activity
Bcl-xL; at 100 µM
  inhibition of Bcl-xL: no appreciable inhibition
Human Mcl-1; Mcl-1 versus Bcl-xL, FP assays
  selectivity over Bcl-xL: greater than 40 fold

## CC1(C)CCC(c2ccc(Cl)cc2)=C(CN2CCN(c3ccc(C(=O)NS(=O)(=O)c4ccc(N[C@H](CCN5CCOCC5)CSc5ccccc5)c(S(=O)(=O)C(F)(F)F)c4)cc3)CC2)C1 [Navitoclax, reference compound]
Mcl1-1780 [2]
  induction of nuclear apoptosis / reduced viability (DAPI): only minimal effectiveness
Bcl2-1863 [3]
  induction of nuclear apoptosis / reduced viability (DAPI): distinct preference in inducing apoptosis

## CCN1CCN(C(c2ccc(C(F)(F)F)cc2)c2cc(Cl)c3cccnc3c2O)CC1 (stereo not shown) [Compound 9]
Mcl1-1780 [4]
  cytochrome c release: significantly greater
CYP450 2D6
  pIC50: < 5.00
SUDHL-8
  cytochrome c release: significantly reduced
CYP450 1A2
  pIC50: < 5.00
Mcl1-1780 [5]
  percent of Annexin V positive cells: greater in Mcl1-1780 than in Bcl2-1863
SUDHL-10
  cytochrome c release: significantly reduced
CYP450 3A4
  pIC50: < 5.00
SUDHL-6
  cytochrome c release: greatest extent of cytochrome c release
[1]; Homo sapiens, read-out: EC50 values, range over cell lines
  pEC50: 4.82 to 6.52
[1]; Mcl1-1780, Bcl2-1863, SUDHL-6, NCIH929
  efficacy in cellular proliferation assays (in words): low micromolar efficacy
Mcl1-1780 [2]
  induction of nuclear apoptosis / reduced viability (DAPI): reduces viability with a marked preference
Bcl2-1863 [6]
  percent of Annexin V positive cells: displayed dose-dependency
Bcl-xL; read-out: Bcl-xL IC50, FP assay, GST-Bcl-xL, FITC-Bim
  pIC50: 4.40
CYP450 2C9
  pIC50: < 5.00

## Oc1c(C(Nc2ccccn2)c2ccco2)cc(Cl)c2cccnc12 (stereo not shown) [Compound 7]
Human Mcl-1
  Mcl-1 potency relative to initial hit 1 (in words): enhanced potency

## Cc1ccnc(NC(c2ccc(F)cc2)c2cc(Cl)c3cccnc3c2O)c1 (stereo not shown) [Compound 8]
Human Mcl-1
  Mcl-1 potency relative to initial hit 1 (in words): five-fold more potent

## COc1ccc(C(Nc2ccccn2)c2cc(Cl)c3cccnc3c2O)cc1 (stereo not shown) [Compound 6]
Human Mcl-1
  Mcl-1 potency relative to initial hit 1 (in words): enhanced potency
